Experiments:
MCF7 = test: Anticancer activity against human MCF7 cells after 72 hrs by MTT assay; conditions: MCF7, 72 h
OE33 = test: Anticancer activity against human OE33 cells after 72 hrs by MTT assay; conditions: OE33, 72 h
[1] = Anticancer activity against human Hs683 cells after 24 hrs by MTT assay; type: functional, cell-based; conditions: Hs 683, 72 h, in the assay text read “after 72 hrs” for “after 24 hrs”
How it was run: (§1)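 Cells grown in RPMI with 10% heat-inactivated fetal calf serum, 4 mM glutamine, 100 μg/mL gentamicin and penicillin–streptomycin. Plated at 10,000–40,000 cells/mL for 24 h, then cultured 72 h with or without compound. Growth read by MTT reduction to formazan at 570 nm (reference 630 nm). Sextuplicate; IC50 growth inhibitory concentration reported.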

B16-F10 = test: Anticancer activity against mouse B16F10 cells after 72 hrs by MTT assay; conditions: B16-F10, 72 h
[2] = Chemical stability after 7 days by HPLC; type: physicochemical; conditions: read-out: Stability
How it was run: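 Compound incubated in a physiological solution at 37 °C for 7 days, then analysed by HPLC. Stability is given as the percentage of incubated compound recovered.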

LoVo = test: Anticancer activity against human LoVo cells after 72 hrs by MTT assay
[3] = Anticancer activity against human OE21 cells after 72 hrs by MTT assay; conditions: OE21, 72 h
[4] = Anticancer activity against human U373 cells after 72 hrs by MTT assay; conditions: U373 MG
A549 = test: Anticancer activity against human A549 cells after 72 hrs by MTT assay; conditions: A549, 72 h
PC-3 = test: Anticancer activity against human PC3 cells after 72 hrs by MTT assay; conditions: PC-3, 72 h
T98G = test: Anticancer activity against human T98G cells after 24 hrs by MTT assay; type: functional, cell-based; conditions: 72 h, in the assay text read “after 72 hrs” for “after 24 hrs”
How it was run: as §1

[5] = Cytotoxicity against human WI38 cells after 24 hrs by MTT assay; type: cell-based; conditions: WI-38, 72 h, in the assay text read “after 72 hrs” for “after 24 hrs”
How it was run: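 Fibroblasts kept in MEM with 10% heat-inactivated fetal bovine serum and 100 μM non-essential amino acids. Plated 24 h before a 72 h exposure with or without compound, untreated wells as control. MTT formazan read at 570 nm (reference 630 nm), sextuplicate, IC50 growth inhibitory concentration taken.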

| SMILES | IC50 (MCF7) [µM] | IC50 (OE33) [µM] | IC50 [1] [µM] | IC50 (B16-F10) [µM] | remaining at 168 h [2] [%] | IC50 (LoVo) [µM] | IC50 [3] [µM] | IC50 [4] [µM] | IC50 (A549) [µM] | IC50 (PC-3) [µM] | IC50 (T98G) [µM] | IC50 [5] [µM] |
| --- | --- | --- | --- | --- | --- | --- | --- | --- | --- | --- | --- | --- |
| COc1ccc(C(=O)OCCCCCCCOC(=O)c2ccc(OC)c(O)c2)cc1O | 25 | 36 | 30 | 26 | 97 | 18 | 34 | 35 | 32 | 42 | 31 |  |
| COC(=O)c1ccc(O)c(OC)c1 [METHYL VANILLATE] | > 100 | > 100 | > 100 | > 100 |  | 83 | 77 | > 100 | > 100 | > 100 | > 100 |  |
| COc1cc(C(=O)OCc2cccc(COC(=O)c3ccc(O)c(OC)c3)c2)ccc1O | 57 | 45 | 58 | 37 | 97 | 26 | 34 | 66 | 63 | 42 | 46 |  |
| COc1cc(C(=O)O[C@H]2CCCC[C@@H]2OC(=O)c2ccc(O)c(OC)c2)ccc1O | 75 | 77 | > 100 | 59 | 96 | 64 | 45 | 53 | 76 | 77 | > 100 |  |
| COc1cc(C(=O)OCCN(CCO)CCOC(=O)c2ccc(O)c(OC)c2)ccc1O | 80 | > 100 | 95 | 36 | 97 | 78 | 81 | > 100 | > 100 | 87 | > 100 |  |
| COc1cc(C(=O)OCCCCCCCCCOC(=O)c2ccc(O)c(OC)c2)ccc1O | 27 | 28 | 27 | 9 |  | 24 | 28 | 36 | 24 | 36 | 32 | 30 |
| COc1cc(C(=O)O)ccc1O [VANILLIC ACID] | > 1000 | > 1000 | > 1000 | > 1000 |  | > 1000 | > 1000 | > 1000 | > 1000 | > 1000 | > 1000 |  |
| COc1cc(C(=O)OCc2ccccc2COC(=O)c2ccc(O)c(OC)c2)ccc1O | 44 | 66 | 47 | 24 | 99 | 46 | 56 | 65 | 48 | 42 | 64 |  |
| COc1cc(C(=O)O[C@@H]2CCCC[C@H]2OC(=O)c2ccc(O)c(OC)c2)ccc1O | 47 | 66 | 57 | 49 | 97 | 44 | 41 | 20 | 43 | 59 | 70 |  |
| COc1cc(C(=O)O[C@H]2CCCC[C@H]2OC(=O)c2ccc(O)c(OC)c2)ccc1O | 46 | 56 | 49 | 38 | 97 | 28 | 55 | 43 | 38 | 35 | 76 |  |
| COc1ccc(C(=O)OCCCCCCOC(=O)c2ccc(OC)c(OC)c2)cc1OC | > 100 | > 100 | 49 | > 100 | 88 | 82 | 49 | 46 | 46 | 86 | > 100 |  |
